Reference: PMC8550878 (Journal of medicinal chemistry, 2021)
Non-standard residues stand in square brackets, D forms with d. Residues, ends and D or L forms follow the SMILES beside them. No end group written: not given here. *: point of attachment. Benzoyl(2-OMe,5-SO2F) = COc1ccc(S(=O)(=O)F)cc1C(=O)*; Biotin = O=C1N[C@H]2[C@H](CS[C@H]2CCCCC(=O)*)N1; X1 = Cc1ccc(S(=O)(=O)F)cc1C(=O)*; hSer = N[C@@H](CCO)C(=O)O; Nle = CCCC[C@H](N)C(=O)O; Abu = CC[C@H](N)C(=O)O; Dap = NC[C@H](N)C(=O)O; Ahx = NCCCCCC(=O)O

Columns and labels:
hBfl-1 = molecular target: T1, hBfl-1 (Homo sapiens, UniProt Q16548); assay: DELFIA displacement assay, hBfl-1; format: binding
T1 sequence (Q16548 1-149): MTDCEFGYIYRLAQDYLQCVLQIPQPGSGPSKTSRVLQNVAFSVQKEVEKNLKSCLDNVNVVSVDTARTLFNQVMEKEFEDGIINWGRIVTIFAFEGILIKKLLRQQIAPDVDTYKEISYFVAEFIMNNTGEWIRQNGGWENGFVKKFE

Solubility = format: physicochemical; settings: qualitative, relative to peptides 10 and 11
hMcl-1 [1] = molecular target: T2, hMcl-1 (Homo sapiens, UniProt Q07820); assay: DELFIA displacement assay, hMcl-1; format: binding
Mcl-1 in A549 cells = assay: Mcl-1 protein levels in A549 cells by immunoblotting; format: cell-based, human; settings: 50 or 100 μM compound, 2 h, western blot relative to β-tubulin
In short: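 A549 cells grown in Ham's F-12 with GlutaMAX, 10% FBS, 1% PenStrep and 0.5 μg/mL puromycin. Cells were exposed to DMSO or test compound (50 or 100 μM) for 2 h, with or without 30 min pre-treatment with 1 μM carfilzomib. Lysates were run on SDS-PAGE, transferred to PVDF, blocked in 5% milk/TBS-T, probed overnight at 4 °C for Mcl-1 and β-tubulin, then HRP secondary and ECL detection.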

[2] = system: Mcl-1 in A549 cell lysates; assay: Covalent adduct in spiked A549 cell lysates by immunoblotting; format: binding, human; settings: A549 cell lysates spiked with 100 μM compound for 1 h at 37 °C, western blot
In short: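 A549 cells grown in Ham's F-12 with GlutaMAX, 10% FBS, PenStrep and 0.5 μg/mL puromycin. Harvested cells were lysed for 20 min on ice in Tris pH 7.4 buffer with Triton X-100, deoxycholate, SDS, IGEPAL, EDTA, protease and phosphatase inhibitors. Cleared, protein-quantified supernatant was incubated with DMSO or 100 μM test compound for 1 h at 37 °C. Then SDS-PAGE, PVDF transfer, milk block, anti-Mcl-1 and β-tubulin overnight at 4 °C, HRP secondary, ECL.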

hMcl-1 construct = assay: In vitro denaturation thermal shift; format: binding, human; settings: hMcl-1 construct used for biochemical and crystallization studies (Figure S4)
hMcl-1 [3] = molecular target: T2, hMcl-1; assay: Mass spectrometry of covalent adduct; format: binding; settings: protein alone 18,763 Da (Figure S1)
[4] = molecular target: T3, hMcl-1 (residues 172–323) with N-terminal His tag (human, UniProt Q07820 172-323); assay: DELFIA displacement assay
[5] = molecular target: T3, hMcl-1 (residues 172–323) with …; assay: DELFIA displacement assay; remark: listed apart in the source
[6] = molecular target: T4, hBfl-1 (residues 1–149) with N-terminal His tag (human, UniProt Q16548 1-149); assay: DELFIA displacement assay
T4 sequence (looked up): T1 sequence (Q16548 1-149)

T2 sequence (Q07820 172-323): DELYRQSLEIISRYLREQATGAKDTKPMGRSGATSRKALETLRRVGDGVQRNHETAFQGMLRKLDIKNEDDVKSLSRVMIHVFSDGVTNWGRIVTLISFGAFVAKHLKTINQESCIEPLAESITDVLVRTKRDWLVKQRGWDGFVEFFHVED
T3 sequence (Q07820 172-323): as above

With Ac-AIAEQLRRIGDRF-NH2 [Compound 12] as the molecule, how does the IC50 (hBfl-1) read?
The IC50 was over 10 µM.

And the solubility (Solubility)?
The solubility was “increased solubility”.

Which IC50 (hMcl-1 [1]) does the source give for AIAQVLRRIGDAF-NH2 [Compound 7] here?
Its IC50 is about 1.8 µM.

Which results are given for `CC[C@H](C)[C@H](NC(=O)[C@H](CCCNC(=N)N)NC(=O)[C@H](CCCNC(=N)N)NC(=O)[C@H](CC(C)C)NC(=O)[C@H](CCC(N)=O)NC(=O)[C@H](CCC(=O)O)NC(=O)[C@H](C)NC(=O)[C@@H](NC(=O)[C@H](CNC(=O)c1cc(S(=O)(=O)F)ccc1OC)NC(C)=O)[C@@H](C)CC)C(=O)NCC(=O)N[C@@H](CC(=O)O)C(=O)N[C@@H](CCCNC(=N)N)C(=O)N[C@@H](Cc1ccccc1)C(N)=O` [Compound 16] (Ac-[Dap](Benzoyl(2-OMe,5-SO2F))IAEQLRRIGDRF-NH2)?
Mcl-1 protein levels (Mcl-1 in A549 cells): decrease in Mcl-1 protein levels; covalent adduct with Mcl-1 by band shift in cell lysates [2]: Covalent adduct was detected

What does the source list for `CC[C@H](C)[C@H](NC(=O)[C@H](CCCNC(=N)N)NC(=O)[C@H](CCCNC(=N)N)NC(=O)[C@H](CC(C)C)NC(=O)[C@H](CCC(N)=O)NC(=O)[C@H](CCC(=O)O)NC(=O)[C@H](C)NC(=O)[C@@H](NC(=O)[C@H](CNC(=O)c1cc(S(=O)(=O)F)ccc1C)NC(C)=O)[C@@H](C)CC)C(=O)NCC(=O)N[C@@H](CC(=O)O)C(=O)N[C@@H](CCCNC(=N)N)C(=O)N[C@@H](Cc1ccccc1)C(N)=O` [Compound 15] (Ac-[Dap](X1)IAEQLRRIGDRF-NH2)?
denaturation thermal shift (hMcl-1 construct): 23 °C; MW of hMcl-1 after incubation with compound (hMcl-1 [3]): 20,544 Da

For AIAQLLRRIGDAF-NH2 [Compound 8], which IC50 (hMcl-1 [1]) is on record?
Its IC50 is about 1.8 µM.

B1: peptide 6 (peptide)
chain: H-AIAQ[Abu]LRRIGDAF-NH2
SMILES: CC[C@H](NC(=O)[C@H](CCC(N)=O)NC(=O)[C@H](C)NC(=O)[C@@H](NC(=O)[C@H](C)N)[C@@H](C)CC)C(=O)N[C@@H](CC(C)C)C(=O)N[C@@H](CCCNC(=N)N)C(=O)N[C@@H](CCCNC(=N)N)C(=O)N[C@H](C(=O)NCC(=O)N[C@@H](CC(=O)O)C(=O)N[C@@H](C)C(=O)N[C@@H](Cc1ccccc1)C(N)=O)[C@@H](C)CC
Which IC50 [4] does the source give for B1 here?
Its IC50 is about 1.3 µM.

B2: peptide 5 (peptide)
chain: H-AIAQALRRIGDA[Nle]-NH2
SMILES: CCCC[C@H](NC(=O)[C@H](C)NC(=O)[C@H](CC(=O)O)NC(=O)CNC(=O)[C@@H](NC(=O)[C@H](CCCNC(=N)N)NC(=O)[C@H](CCCNC(=N)N)NC(=O)[C@H](CC(C)C)NC(=O)[C@H](C)NC(=O)[C@H](CCC(N)=O)NC(=O)[C@H](C)NC(=O)[C@@H](NC(=O)[C@H](C)N)[C@@H](C)CC)[C@@H](C)CC)C(N)=O
With B2 as the molecule, how does the IC50 [4] read?
Its IC50 is about 1.6 µM.

With H-AIAQALRRIGDAY-NH2 [peptide 2] as the molecule, how does the IC50 [4] read?
The IC50 was over 3.6 µM.

Which IC50 [4] does the source give for Ac-AIAEALRRIGDAF-NH2 [peptide 10] here?
The IC50 was 0.261 µM.

Which IC50 [4] does the source give for H-AIAEQLRRIGDAF-NH2 [peptide 11] here?
The IC50 was 0.313 µM.

Which IC50 [4] does the source give for H-AIAQALRRIGDAL-NH2 [peptide 4] here?
Its IC50 is 1.2 µM.

With H-AIAQALRRIGDAR-NH2 [peptide 3] as the molecule, how does the IC50 [4] read?
Its IC50 is over 10 µM.

Which IC50 [4] does the source give for Ac-AIAEQLRRIGDRF-NH2 [peptide 12] here?
The IC50 was 0.57 µM.

B3: peptide 9 (peptide)
chain: H-AIAQ[hSer]LRRIGDAF-NH2
SMILES: CC[C@H](C)[C@H](NC(=O)[C@H](C)N)C(=O)N[C@@H](C)C(=O)N[C@@H](CCC(N)=O)C(=O)N[C@@H](CCO)C(=O)N[C@@H](CC(C)C)C(=O)N[C@@H](CCCNC(=N)N)C(=O)N[C@@H](CCCNC(=N)N)C(=O)N[C@H](C(=O)NCC(=O)N[C@@H](CC(=O)O)C(=O)N[C@@H](C)C(=O)N[C@@H](Cc1ccccc1)C(N)=O)[C@@H](C)CC
Which IC50 [4] does the source give for B3 here?
The IC50 was about 3 µM.

B4: biotinylated-BH3 peptide (biotin-AHA-EDIIRNIARHLAQVGDSMDR-NH2) (peptide)
peptide: {Biotin-Ahx}-EDIIRNIARHLAQVGDSMDR-NH2
SMILES: CC[C@H](C)[C@H](NC(=O)[C@H](CC(N)=O)NC(=O)[C@H](CCCNC(=N)N)NC(=O)[C@@H](NC(=O)[C@@H](NC(=O)[C@H](CC(=O)O)NC(=O)[C@H](CCC(=O)O)NC(=O)CCCCCNC(=O)CCCC[C@@H]1SC[C@@H]2NC(=O)N[C@@H]21)[C@@H](C)CC)[C@@H](C)CC)C(=O)N[C@@H](C)C(=O)N[C@@H](CCCNC(=N)N)C(=O)N[C@@H](Cc1c[nH]cn1)C(=O)N[C@@H](CC(C)C)C(=O)N[C@@H](C)C(=O)N[C@@H](CCC(N)=O)C(=O)N[C@H](C(=O)NCC(=O)N[C@@H](CC(=O)O)C(=O)N[C@@H](CO)C(=O)N[C@@H](CCSC)C(=O)N[C@@H](CC(=O)O)C(=O)N[C@@H](CCCNC(=N)N)C(N)=O)C(C)C
What does the source list for B4?
binding result [5]: binds; binding result [6]: binds
